Consider two compounds from ChEMBL document CHEMBL4382268, “Glycyrrhetinic acid derivatives containing aminophosphonate ester species as multidrug resistance reversers that block the NF-κB pathway and cell proliferation” (Bioorg Med Chem Lett, 2018).

The term IC50 denotes the concentration that gives 50% inhibition.

The subject of one experiment is HepG2. The experiment is described as follows: Antiproliferative activity against human HepG2 cells after 48 hrs by MTT assay. Type of experiment: functional, cell-based. The following applies: HepG2, 48 h. In a few lines:
(§1)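 MTT read-out of antiproliferative activity across cancer lines HepG-2, NCI-H460, MGC-803, A549 and MG-63 and normal liver line HL-7702. IC50 given as mean ± S.D. of three separate experiments, each run in triplicate.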

Another experiment has as its system L02. In words: Antiproliferative activity against human HL-7702 cells after 48 hrs by MTT assay. The class given is functional, cell-based. The following applies: L02, 48 h. In a few lines: as §1
On the technique in general: Tetrazolium assays rely on reduction of a dye to a coloured formazan, in cell work by metabolically active cells.

The next experiment has as its system NCI-H460. In words: Antiproliferative activity against human NCI-H460 cells after 48 hrs by MTT assay. The class given is functional, cell-based. The conditions noted are these: NCI-H460, 48 h. In a few lines:
as §1

A short description of experiment [1]: Growth inhibition of cisplatin-resistant human SKOV3/DDP cells after 48 hrs by MTT assay. The class given is functional. The following applies: SK-OV-3, 48 h. The method in brief: (§2)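 MTT growth inhibition in the paired ovarian lines, cisplatin-sensitive SK-OV-3 and cisplatin-resistant SK-OV-3/CDDP. IC50 given as mean ± S.D. of three separate experiments, each in triplicate.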

The nature of experiment [2]: Inhibition of TNF-alpha induced NF-kappaB activation in human A549 cells after 7 hrs by Bright-Glo luciferase reporter gene assay. The class given is cell-based. The following applies: Homo sapiens, A549, 7 h; read-out: IC50. The method in brief: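 A549 cells transiently cotransfected with an NF-κB-Luc reporter and stimulated with TNF-α. Luciferase read-out of inhibition gives IC50, the mean of at least three independent experiments each with triplicates.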

A further experiment deals with MG-63. In words: Antiproliferative activity against human MG63 cells after 48 hrs by MTT assay. Type of experiment: functional, cell-based. The following applies: MG-63, 48 h. The method in brief: as §1
The next experiment deals with A549. The experiment is described as follows: Antiproliferative activity against human A549 cells after 48 hrs by MTT assay. Type of experiment: functional, cell-based. The following applies: A549, 48 h. The method in brief: as §1
In another experiment the test system is SK-OV-3. The experiment is described as follows: Growth inhibition of cisplatin sensitive human SKOV3 cells after 48 hrs by MTT assay. The class given is functional, cell-based. The following applies: SK-OV-3, 48 h. In a few lines:
as §2

The subject of a further experiment is MGC-803. The experiment is described as follows: Antiproliferative activity against human MGC803 cells after 48 hrs by MTT assay. Type of experiment: functional, cell-based. The conditions noted are these: MGC-803, 48 h. The method in brief:
as §1

The nature of experiment [3]: Selectivity ratio of IC50 for cisplatin-resistant human SKOV3/DDP cells to IC50 for cisplatin sensitive human SKOV3 cells. Type of experiment: functional. The method in brief: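 IC50 determined in resistant SK-OV-3/CDDP cells divided by IC50 in parental SK-OV-3 cells. Each IC50 by MTT, three separate experiments each in triplicate.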

With `CC1(C)[C@@H](O)CC[C@]2(C)[C@H]3C(=O)C=C4[C@@H]5C[C@@](C)(C(=O)O)CC[C@]5(C)CC[C@@]4(C)[C@]3(C)CC[C@@H]12` [ENOXOLONE], the IC50 was 44.5 µM with HepG2; over 50 µM in the experiment with L02; 37.6 µM in the experiment with NCI-H460; 49.4 µM in experiment [1]; over 30 µM in [2]; over 50 µM in the experiment with MG-63. Moreover, the IC50 in the experiment with A549 is 36.1 µM; in the experiment with SK-OV-3, 45.6 µM; in the experiment on MGC-803 it was over 50 µM. Moreover, the “Ratio IC50” value in experiment [3] worked out at 1.08.
For `CCOP(=O)(OCC)C(Nc1ccc(CC(=O)NCCCNC(=O)[C@@]2(C)CC[C@]3(C)CC[C@]4(C)C(=CC(=O)[C@@H]5[C@@]6(C)CC[C@H](OC(C)=O)C(C)(C)[C@@H]6CC[C@]54C)[C@@H]3C2)cc1)c1ccc(F)cc1` (stereo not given in full), the IC50 in the experiment with HepG2 is 15.3 µM; with L02, over 50 µM; with NCI-H460, 14.9 µM; in [1], 13.4 µM; in [2], 3.01 µM; in the experiment on MG-63, 13.7 µM. Further, the results for the IC50 in the experiment with A549, in the experiment on SK-OV-3 and in the experiment on MGC-803 were 15 µM, 10.1 µM and 16.3 µM, respectively. For the same compound, the “Ratio IC50” value in experiment [3] is 1.32.
